The values below come from ChEMBL document CHEMBL3734738, “A structure-activity relationship of non-peptide macrocyclic histone deacetylase inhibitors and their anti-proliferative and anti-inflammatory activities” (Bioorg Med Chem, 2015).

The target of experiment [1] is T1, Histone deacetylase 8 (Homo sapiens, UniProt Q9BY41).
T1 sequence (Q9BY41 whole entry): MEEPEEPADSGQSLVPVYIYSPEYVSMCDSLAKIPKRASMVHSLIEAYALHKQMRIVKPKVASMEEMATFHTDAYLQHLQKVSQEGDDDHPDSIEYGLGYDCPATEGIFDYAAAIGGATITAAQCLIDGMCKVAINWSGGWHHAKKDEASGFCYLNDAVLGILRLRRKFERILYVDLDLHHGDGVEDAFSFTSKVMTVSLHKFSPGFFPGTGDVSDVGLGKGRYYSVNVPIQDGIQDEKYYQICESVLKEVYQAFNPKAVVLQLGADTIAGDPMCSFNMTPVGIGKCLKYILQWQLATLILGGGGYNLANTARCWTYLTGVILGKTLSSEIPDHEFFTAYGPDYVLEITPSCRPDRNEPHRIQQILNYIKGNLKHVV
Briefly: Inhibition of recombinant HDAC8 (unknown origin) expressed in Escherichia coli BL21(DE3) after 60 mins using trichostatin A by label-free mass spectrometry-based SAMDI assay.

The target of experiment [2] is Histone deacetylase 1 (Homo sapiens, UniProt Q13547). Nature of the experiment: Inhibition of recombinant HDAC1 (unknown origin) expressed in Escherichia coli BL21(DE3) after 60 mins using trichostatin A by label-free mass spectrometry-based SAMDI assay.
The target in experiment [3] is T2, Protein deacetylase HDAC6 (Homo sapiens, UniProt Q9UBN7).
T2 sequence (Q9UBN7 whole entry): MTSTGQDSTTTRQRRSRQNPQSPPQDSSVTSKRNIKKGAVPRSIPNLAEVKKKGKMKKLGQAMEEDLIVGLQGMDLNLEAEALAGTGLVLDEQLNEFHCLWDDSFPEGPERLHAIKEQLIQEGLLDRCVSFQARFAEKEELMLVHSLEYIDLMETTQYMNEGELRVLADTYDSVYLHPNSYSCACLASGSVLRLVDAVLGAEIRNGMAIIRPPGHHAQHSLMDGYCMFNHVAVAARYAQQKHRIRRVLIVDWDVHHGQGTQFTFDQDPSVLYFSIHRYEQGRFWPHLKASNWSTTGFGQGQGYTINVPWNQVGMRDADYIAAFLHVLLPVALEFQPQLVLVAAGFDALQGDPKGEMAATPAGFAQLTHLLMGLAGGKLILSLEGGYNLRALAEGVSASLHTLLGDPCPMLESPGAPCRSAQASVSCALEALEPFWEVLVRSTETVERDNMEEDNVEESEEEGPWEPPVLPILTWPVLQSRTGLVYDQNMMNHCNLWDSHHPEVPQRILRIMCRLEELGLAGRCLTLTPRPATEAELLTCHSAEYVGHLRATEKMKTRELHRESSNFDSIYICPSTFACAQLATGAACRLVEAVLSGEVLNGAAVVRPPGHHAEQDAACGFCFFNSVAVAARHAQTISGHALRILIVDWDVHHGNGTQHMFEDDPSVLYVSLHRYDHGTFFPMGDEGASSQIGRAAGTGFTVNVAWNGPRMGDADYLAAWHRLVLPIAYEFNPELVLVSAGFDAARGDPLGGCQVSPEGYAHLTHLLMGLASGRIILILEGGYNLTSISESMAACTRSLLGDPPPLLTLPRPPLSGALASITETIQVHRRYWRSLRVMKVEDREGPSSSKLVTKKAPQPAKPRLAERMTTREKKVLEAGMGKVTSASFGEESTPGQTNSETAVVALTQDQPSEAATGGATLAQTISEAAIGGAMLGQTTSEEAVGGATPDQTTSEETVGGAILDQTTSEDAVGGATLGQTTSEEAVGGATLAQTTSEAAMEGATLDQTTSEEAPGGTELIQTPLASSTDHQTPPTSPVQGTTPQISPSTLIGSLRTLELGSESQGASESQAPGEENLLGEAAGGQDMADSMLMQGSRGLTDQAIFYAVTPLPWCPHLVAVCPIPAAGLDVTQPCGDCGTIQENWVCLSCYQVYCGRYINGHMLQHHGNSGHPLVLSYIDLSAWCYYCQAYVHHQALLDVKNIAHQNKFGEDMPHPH
Briefly: Inhibition of recombinant HDAC6 (unknown origin) expressed in Escherichia coli BL21(DE3) after 60 mins using trichostatin A by label-free mass spectrometry-based SAMDI assay.

Experiment [4] has as its system MCF7. Nature of the experiment: Cytotoxicity against human MCF7 cells after 72 hrs by MTS assay. The experiment is classed as functional, cell-based. The following applies: mcf7. In outline:
(§1)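 Cells kept in DMEM with 10% FBS and 1% penicillin-streptomycin, seeded in 96-well plates for 24 h, then exposed to a range of drug concentrations for 72 h at 0.1% DMSO; viability read by MTS assay per manufacturer's protocol.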

For experiment [5], the system named is A549. Nature of the experiment: Cytotoxicity against human A549 cells after 72 hrs by MTS assay. The experiment is classed as functional, cell-based. The following applies: a549. In a few lines: as §1
(Formazan colour is commonly taken as a measure of viable cells.)

Bounds are passed on as bounds.

Sequence of Histone deacetylase 1 (Q13547 whole entry): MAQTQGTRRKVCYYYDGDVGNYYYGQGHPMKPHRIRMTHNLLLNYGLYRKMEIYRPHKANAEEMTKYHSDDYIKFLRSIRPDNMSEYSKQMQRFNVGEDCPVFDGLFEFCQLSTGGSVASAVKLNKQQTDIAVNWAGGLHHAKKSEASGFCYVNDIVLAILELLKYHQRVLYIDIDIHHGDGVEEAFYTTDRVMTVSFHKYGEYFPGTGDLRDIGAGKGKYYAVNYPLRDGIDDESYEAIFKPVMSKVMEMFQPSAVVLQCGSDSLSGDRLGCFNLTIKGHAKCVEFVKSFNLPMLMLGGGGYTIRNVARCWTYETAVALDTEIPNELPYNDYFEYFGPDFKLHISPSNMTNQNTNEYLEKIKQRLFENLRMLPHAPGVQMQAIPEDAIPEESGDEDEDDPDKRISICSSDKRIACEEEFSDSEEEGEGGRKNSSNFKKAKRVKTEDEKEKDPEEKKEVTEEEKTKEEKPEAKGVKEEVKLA

On to `CC[C@@H]1OC(=O)[C@@H](C)[C@H](O[C@H]2C[C@@](C)(OC)[C@@H](O)[C@H](C)O2)[C@@H](C)[C@H](O[C@H]2O[C@@H](C)C[C@@H](N(C)C)[C@@H]2O)[C@](C)(O)C[C@H](C)CN(Cc2ccc(-c3cn(CCCCC(=O)NO)nn3)cc2)[C@H](C)[C@H](O)[C@@]1(C)O`, for which the IC50 (in general, the concentration needed to halve the response being measured) was > 10000 nM in experiment [1]; 2550 nM in experiment [2]; 24.5 nM in experiment [3]; “Not Active” in experiment [4]; “Not Active” in experiment [5].
Take `CC[C@H]1OC(=O)[C@@H](C)[C@H](O[C@H]2C[C@@](C)(OC)[C@](O)(CN(C)Cc3ccc(-c4cn(CCCCCCC(=O)NO)nn4)cc3)[C@H](C)O2)[C@H](C)[C@H](O[C@H]2O[C@@H](C)C[C@@H](N(C)C)[C@@H]2O)[C@@](C)(O)C[C@H](C)CN(C)[C@@H](C)[C@H](O)[C@@]1(C)O`: the half-maximal inhibitory concentration (IC50) in experiment [1] is 817 nM; in experiment [2], 50.4 nM; in experiment [3], 31.3 nM; in experiment [4] it was “Not Active”; in experiment [5], “Not Active”.
In the case of `CC[C@H]1OC(=O)[C@@H](C)[C@H](O[C@H]2C[C@@](C)(OC)[C@@H](O)[C@H](C)O2)[C@H](C)[C@H](O[C@H]2O[C@@H](C)C[C@@H](N(C)Cc3ccc(-c4cn(CCCC(=O)NO)nn4)cc3)[C@@H]2O)[C@@](C)(O)C[C@H](C)CN(C)[C@@H](C)[C@H](O)[C@@]1(C)O`, the IC50 is > 10000 nM in experiment [1]; > 10000 nM in experiment [2]; 106 nM in experiment [3]; “Not Active” in experiment [4]; “Not Active” in experiment [5].
On to `CC[C@@H]1OC(=O)[C@H](C)[C@@H](O[C@H]2C[C@@](C)(OC)[C@](O)(CN(C)C)[C@H](C)O2)[C@@H](C)[C@@H](O[C@@H]2O[C@H](C)C[C@H](N(C)Cc3ccc(-c4cn(CCCCCC(=O)NO)nn4)cc3)[C@H]2O)[C@](C)(O)C[C@@H](C)CN(C)[C@H](C)[C@@H](O)[C@]1(C)O`, for which the values for the IC50 in experiment [1], in experiment [2] and in experiment [3] were 1090 nM, 160 nM and 14.7 nM, respectively.
In the case of `CC[C@@H]1OC(=O)[C@H](C)[C@@H](O[C@@H]2C[C@](C)(OC)[C@H](O)[C@@H](C)O2)[C@@H](C)[C@@H](O[C@@H]2O[C@H](C)C[C@H](N(C)Cc3cccc(-c4cn(CCCCCC(=O)NO)nn4)c3)[C@H]2O)[C@](C)(O)C[C@@H](C)CN(C)[C@H](C)[C@@H](O)[C@]1(C)O`, the IC50 in experiment [1] was determined as 604 nM; in experiment [2] it was 109 nM; in experiment [3] it was 43.8 nM.
Consider `CC[C@H]1OC(=O)[C@H](C)[C@@H](O[C@@H]2C[C@](C)(OC)[C@H](O)[C@@H](C)O2)[C@H](C)[C@@H](O[C@@H]2O[C@H](C)C[C@H](N(C)C)[C@H]2O)[C@@](C)(O)C[C@@H](C)CN(Cc2ccc(-c3cn(CCC(=O)NO)nn3)cc2)[C@@H](C)[C@@H](O)[C@]1(C)O`, for which the IC50 is > 10000 nM in experiment [1], > 10000 nM in experiment [2] and 1230 nM in experiment [3].
Turning to `CC[C@H]1OC(=O)[C@H](C)C(=O)[C@H](C)[C@@H](O[C@@H]2O[C@H](C)C[C@H](N(C)Cc3ccccc3-c3cn(CCCCCCC(=O)NO)nn3)[C@H]2O)[C@@](C)(OC)C[C@@H](C)C2=NCCN3C(=O)O[C@@]1(C)[C@H]3[C@H]2C`, the IC50 was 2450 nM in experiment [1]; > 10000 nM in experiment [2]; 75.4 nM in experiment [3]; “Not Active” in experiment [4]; “Not Active” in experiment [5].
For the molecule `CC[C@@H]1OC(=O)[C@@H](C)[C@H](O[C@H]2C[C@@](C)(OC)[C@](O)(CN(C)Cc3ccc(-c4cn(CCCCC(=O)NO)nn4)cc3)[C@H](C)O2)[C@H](C)[C@H](O[C@@H]2O[C@H](C)C[C@H](N(C)C)[C@H]2O)[C@@](C)(OC)C[C@H](C)C(=O)[C@@H](C)[C@@H](O)[C@@]1(C)O`, the IC50 amounted to 1820 nM in experiment [1], 3690 nM in experiment [2] and 269 nM in experiment [3].
As for `CC[C@H]1OC(=O)[C@H](C)C(=O)[C@H](C)[C@@H](O[C@@H]2O[C@H](C)C[C@H](N(C)Cc3ccc(-c4cn(CCCCCC(=O)NO)nn4)cc3)[C@H]2O)[C@@](C)(OC)C[C@@H](C)C2=NCCN3C(=O)O[C@@]1(C)[C@H]3[C@H]2C`, the IC50 was determined as 2030 nM in experiment [1], 73.1 nM in experiment [2] and 8.9 nM in experiment [3].
Take `CC[C@@H]1OC(=O)[C@@H](C)[C@H](O[C@H]2C[C@@](C)(OC)[C@](O)(CN(C)Cc3ccc(-c4cn(CC(=O)NO)nn4)cc3)[C@H](C)O2)[C@H](C)[C@H](O[C@@H]2O[C@H](C)C[C@H](N(C)C)[C@H]2O)[C@@](C)(OC)C[C@H](C)C(=O)[C@@H](C)[C@@H](O)[C@@]1(C)O`: the IC50 was 7120 nM in experiment [1], > 10000 nM in experiment [2] and 5350 nM in experiment [3].
For the molecule `CC[C@@H]1OC(=O)[C@@H](C)[C@H](O[C@H]2C[C@@](C)(OC)[C@](O)(CN(C)Cc3ccc(-c4cn(CCC(=O)NO)nn4)cc3)[C@H](C)O2)[C@H](C)[C@H](O[C@@H]2O[C@H](C)C[C@H](N(C)C)[C@H]2O)[C@@](C)(OC)C[C@H](C)C(=O)[C@@H](C)[C@@H](O)[C@@]1(C)O`, the values for the IC50 in experiment [1], in experiment [2] and in experiment [3] were 10200 nM, > 10000 nM and 3560 nM, respectively.
Regarding `CC[C@H]1OC(=O)[C@H](C)[C@@H](O[C@@H]2C[C@](C)(OC)[C@H](O)[C@@H](C)O2)[C@H](C)[C@@H](O[C@@H]2O[C@H](C)C[C@H](N(C)C)[C@H]2O)[C@@](C)(O)C[C@@H](C)CN(Cc2ccc(-c3cn(CC(=O)NO)nn3)cc2)[C@@H](C)[C@@H](O)[C@]1(C)O`, the IC50 in experiment [1], in experiment [2] and in experiment [3] was > 10000 nM throughout.
In the case of `CC[C@H]1OC(=O)[C@@H](C)[C@H](O[C@H]2C[C@@](C)(OC)[C@@H](O)[C@H](C)O2)[C@H](C)[C@H](O[C@H]2O[C@@H](C)C[C@@H](N(C)Cc3ccc(-c4cn(CCCCCC(=O)NO)nn4)cc3)[C@@H]2O)[C@@](C)(O)C[C@H](C)CN(C)[C@@H](C)[C@H](O)[C@@]1(C)O` (stereo in doubt), the IC50 was 604 nM in experiment [1], 316 nM in experiment [2] and 14.3 nM in experiment [3].
`CC[C@H]1OC(=O)[C@H](C)[C@@H](O[C@@H]2C[C@](C)(OC)[C@H](O)[C@@H](C)O2)[C@@H](C)[C@@H](O[C@H]2O[C@@H](C)C[C@@H](N(C)Cc3ccc(-c4cn(CCCC(=O)NO)nn4)cc3)[C@@H]2O)[C@](C)(OC)C[C@@H](C)C(=O)[C@H](C)[C@H](O)[C@]1(C)O`: the IC50 in experiment [1] was found to be 986 nM; in experiment [2], 9910 nM; in experiment [3], 70.9 nM.
The corresponding values for `CC[C@H]1OC(=O)[C@@H](C)[C@H](O[C@H]2C[C@@](C)(OC)[C@](O)(CN(C)Cc3ccc(-c4cn(CCCCC(=O)NO)nn4)cc3)[C@H](C)O2)[C@H](C)[C@H](O[C@H]2O[C@@H](C)C[C@@H](N(C)C)[C@@H]2O)[C@@](C)(O)C[C@H](C)CN(C)[C@@H](C)[C@H](O)[C@@]1(C)O` are 709 nM, 531 nM and 95.3 nM.
